Measurements from ChEMBL document CHEMBL1141286, “Benzochromenones from the marine crinoid Comantheria rotula inhibit hypoxia-inducible factor-1 (HIF-1) in cell-based reporter assays and differentially suppress the growth of certain tumor cell lines” (J Nat Prod, 2007).
Calls of active or inactive are those of the source. The rule behind the calls is not given here.

Key:
T47D [1] = assay: Inhibition of 1,10-phenanthroline-induced VEGF protein secretion in human T47D cells at 10 uM after 16 hrs by ELISA; assay type: functional, cell-based
Summary of the method: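 T47D cells stimulated with 1,10-phenanthroline, compound at 10 μM; secreted VEGF in conditioned media by ELISA, normalized to cell-lysate protein.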

[2] = DPPH radical scavenging activity relative to Trolox; assay type: functional; set-up: concentration or dose not given beside the values
Summary of the method: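 Compounds were made up as DMSO stocks and diluted in isopropanol to a final 10 μM. Each was mixed with DPPH in isopropanol at 10 μM or 30 μM DPPH, and absorbance was read at 515 nm. Scavenging was calculated as [1 − OD515(compound)/OD515(control)] × 100, then expressed as a percentage of Trolox activity. One experiment was run in triplicate.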

MOLT-4 = assay: Growth inhibition of human MOLT4 cells; assay type: functional; settings: read-out: Log LC50 (the source's name) (converted)
A549 = assay: Growth inhibition of human A549 cells; assay type: functional
EKVX = assay: Growth inhibition of human EKVX cells; assay type: functional
HOP-92 = assay: Growth inhibition of human HOP92 cells; assay type: functional
NCI-H322M = assay: Growth inhibition of human NCI-H322M cells; assay type: functional
NCI-H460 = assay: Growth inhibition of human NCI-H460 cells; assay type: functional
COLO 205 = assay: Growth inhibition of human COLO205 cells; assay type: functional
HCT-15 = assay: Growth inhibition of human HCT15 cells; assay type: functional
SW-620 = assay: Growth inhibition of human SW620 cells; assay type: functional
SF-268 = assay: Growth inhibition of human SF268 cells; assay type: functional
SF-539 = assay: Growth inhibition of human SF539 cells; assay type: functional
SNB-19 = assay: Growth inhibition of human SNB19 cells; assay type: functional
SNB-75 = assay: Growth inhibition of human SNB75 cells; assay type: functional
LOX IMVI = assay: Growth inhibition of human LOXIMVI cells; assay type: functional
SK-MEL-2 = assay: Growth inhibition of human SK-MEL2 cells; assay type: functional
SK-MEL-5 = assay: Growth inhibition of human SK-MEL5 cells; assay type: functional
UACC-257 = assay: Growth inhibition of human UACC257 cells; assay type: functional
UACC-62 = assay: Growth inhibition of human UACC62 cells; assay type: functional
SK-OV-3 = assay: Growth inhibition of human SK-OV3 cells; assay type: functional
IGROV-1 = assay: Growth inhibition of human IGROV1 cells; assay type: functional
786-0 = assay: Growth inhibition of human 786-0 cells; assay type: functional
ACHN = assay: Growth inhibition of human ACHN cells; assay type: functional
CAKI-1 = assay: Growth inhibition of human CAKI1 cells; assay type: functional
SN12C = assay: Growth inhibition of human SN12C cells; assay type: functional
UO-31 = assay: Growth inhibition of human UO31 cells; assay type: functional
PC-3 = assay: Growth inhibition of human PC3 cells; assay type: functional
MCF7 = assay: Growth inhibition of human MCF7 cells; assay type: functional
NCI/ADR-RES = assay: Growth inhibition of human NCI/ADR-RES cells; assay type: functional
Hs-578T = assay: Growth inhibition of human HS578T cells; assay type: functional
MDA-MB-435 = assay: Growth inhibition of human MDA-MB-435 cells; assay type: functional
BT-549 = assay: Growth inhibition of human BT549 cells; assay type: functional
T47D [3] = assay: Growth inhibition of human T47D cells; assay type: functional
HL-60 = assay: Growth inhibition of human HL60 cells; assay type: functional
[4] = molecular target: Hypoxia inducible factors; HIF-1-alpha, HIF-2-alpha (Homo sapiens, UniProt Q16665+Q99814); assay: Inhibition of HIF1 activation in human T47D cells by TK-luciferase assay; assay type: cell-based
Summary of the method: (§1)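 HIF-1 reporter (pHRE-TK-Luc) assays in transfected PC-3 or T47D cells; HIF-1 induced by hypoxia or by the hypoxia mimetic 1,10-phenanthroline (10 μM); compounds at half-log concentrations; luciferase activity measured; IC50 from experiments in triplicate.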

[5] = Inhibition of 1,10-phenanthroline-induced HIF1 activation in PC3 cells by TK-luciferase assay; assay type: cell-based; settings: Homo sapiens, PC-3; summary of the method: as §1
[6] = read-out: Log LC50 (the source's name) (converted)

In the case of CCCc1cc(=O)c2c(O)c3c(OC)cc(O)cc3cc2o1, the Activity (T47D [1]) is reported as “inactive”, the Activity [2] is reported as 40% and the CC50 (MOLT-4) is reported as > 100 µM. The GI50 (A549) was 19.1 µM, the CC50 (A549; [6]) was > 100 µM and the TGI (A549; read-out: Log TGI (converted)) was 50.1 µM. For the same compound, the GI50 (EKVX) was 28.8 µM, the CC50 (EKVX; [6]) was > 100 µM and the TGI (EKVX; read-out: Log TGI (converted)) was 97.7 µM. For the same compound, the GI50 (HOP-92) was 17.4 µM, the CC50 (HOP-92; [6]) was > 100 µM and the TGI (HOP-92; read-out: Log TGI (converted)) was 46.8 µM. For the same compound, the GI50 (NCI-H322M) was 26.3 µM, the CC50 (NCI-H322M; [6]) was > 100 µM and the TGI (NCI-H322M; read-out: Log TGI (converted)) was > 100 µM. The GI50 (NCI-H460) was 17.8 µM, the CC50 (NCI-H460; [6]) was > 100 µM and the TGI (NCI-H460; read-out: Log TGI (converted)) was 42.7 µM. The GI50 (COLO 205) was 25.1 µM, the CC50 (COLO 205; [6]) was > 100 µM and the TGI (COLO 205; read-out: Log TGI (converted)) was 50.1 µM. The GI50 (HCT-15) was 15.1 µM, the CC50 (HCT-15; [6]) was > 100 µM and the TGI (HCT-15; read-out: Log TGI (converted)) was 40.7 µM. The GI50 (SW-620) was 21.4 µM, the CC50 (SW-620; [6]) was 77.6 µM and the TGI (SW-620; read-out: Log TGI (converted)) was 40.7 µM. The GI50 (SF-268) was 20.4 µM, the LC50 (SF-268) was > 100 µM and the TGI (SF-268; read-out: Log TGI (converted)) was 58.9 µM. It also gave a GI50 (SF-539) of 19.5 µM, an LC50 (SF-539) of 81.3 µM and a TGI (SF-539; read-out: Log TGI (converted)) of 39.8 µM. It also gave a GI50 (SNB-19) of 32.4 µM, an LC50 (SNB-19) of 100 µM and a TGI (SNB-19; read-out: Log TGI (converted)) of 100 µM. For the same compound, the GI50 (SNB-75) was 30.9 µM, the LC50 (SNB-75) was > 100 µM and the TGI (SNB-75; read-out: Log TGI (converted)) was 74.1 µM. The GI50 (LOX IMVI) was 16.6 µM, the LC50 (LOX IMVI) was 63.1 µM and the TGI (LOX IMVI; read-out: Log TGI (converted)) was 32.4 µM. The GI50 (SK-MEL-2) was 18.6 µM, the LC50 (SK-MEL-2) was 91.2 µM and the TGI (SK-MEL-2; read-out: Log TGI (converted)) was 40.7 µM. The GI50 (SK-MEL-5) was 14.8 µM, the LC50 (SK-MEL-5) was 52.5 µM and the TGI (SK-MEL-5; read-out: Log TGI (converted)) was 27.5 µM. For the same compound, the GI50 (UACC-257) was 27.5 µM, the LC50 (UACC-257) was > 100 µM and the TGI (UACC-257; read-out: Log TGI (converted)) was 56.2 µM. For the same compound, the GI50 (UACC-62) was 15.5 µM, the LC50 (lethal concentration, 50% cell kill) (UACC-62) was 57.5 µM and the TGI (UACC-62; read-out: Log TGI (converted)) was 29.5 µM. The GI50 (SK-OV-3) was 32.4 µM, the LC50 (SK-OV-3) was > 100 µM and the TGI (SK-OV-3; read-out: Log TGI (converted)) was 85.1 µM. The GI50 (IGROV-1) was 19.1 µM, the CC50 (IGROV-1; [6]) was > 100 µM and the TGI (IGROV-1; read-out: Log TGI (converted)) was 44.7 µM. For the same compound, the GI50 (786-0) was 25.1 µM, the LC50 (786-0) was > 100 µM and the TGI (786-0; read-out: Log TGI (converted)) was > 100 µM. The GI50 (ACHN) was 22.4 µM, the CC50 (ACHN; [6]) was > 100 µM and the TGI (ACHN; read-out: Log TGI (converted)) was 64.6 µM. The GI50 (CAKI-1) was 30.2 µM, the LC50 (CAKI-1) was > 100 µM and the TGI (CAKI-1; read-out: Log TGI (converted)) was > 100 µM. For the same compound, the GI50 (SN12C) was 19.1 µM, the LC50 (SN12C) was > 100 µM and the TGI (SN12C; read-out: Log TGI (converted)) was 50.1 µM. For the same compound, the GI50 (UO-31) was 16.2 µM, the LC50 (UO-31) was > 100 µM and the TGI (UO-31; read-out: Log TGI (converted)) was 42.7 µM. For the same compound, the GI50 (PC-3) was 20.4 µM, the LC50 (PC-3) was > 100 µM and the TGI (PC-3; read-out: Log TGI (converted)) was 67.6 µM. The GI50 (MCF7) was 25.1 µM, the LC50 (MCF7) was > 100 µM and the TGI (MCF7; read-out: Log TGI (converted)) was 60.3 µM. For the same compound, the GI50 (NCI/ADR-RES) was 26.3 µM, the LC50 (concentration killing 50% of cells) (NCI/ADR-RES) was > 100 µM and the TGI (NCI/ADR-RES; read-out: Log TGI (converted)) was 75.9 µM. The GI50 (Hs-578T) was 25.1 µM, the LC50 (Hs-578T) was > 100 µM and the TGI (Hs-578T; read-out: Log TGI (converted)) was 67.6 µM. For the same compound, the GI50 (MDA-MB-435) was 20.9 µM, the LC50 (MDA-MB-435) was > 100 µM and the TGI (MDA-MB-435; read-out: Log TGI (converted)) was 57.5 µM. It also gave a GI50 (BT-549) of 18.2 µM, an LC50 (BT-549) of 95.5 µM and a TGI (BT-549; read-out: Log TGI (converted)) of 41.7 µM. The GI50 (T47D [3]) was 20.9 µM, the LC50 (T47D [3]) was > 100 µM and the TGI (T47D [3]; read-out: Log TGI (converted)) was 93.3 µM. The GI50 (HL-60) was 30.9 µM, the LC50 (HL-60) was > 100 µM and the TGI (HL-60; read-out: Log TGI (converted)) was 61.7 µM. The IC50 [4] was 1.7 µM and the IC50 [5] was 0.8 µM.
